The source made the active and inactive calls. The calls are words filed in the database; no cut-off is given here. Where a SMILES comes first, the peptide text is derived from it. [ ]: non-standard residue; d: D form. pY = N[C@@H](Cc1ccc(OP(=O)(O)O)cc1)C(=O)O
How the values were obtained:
[1] = (§1) Inhibition of human plasma alpha-thrombin assessed as spectrozyme TH hydrolysis preincubated for 10 mins by spectrophotometric analysis; format: cell-free
Method in brief: (§2)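 Human plasma α-thrombin (5 nM final) with inhibitor (1−900 μM final) in 20 mM Tris-HCl pH 7.4, 100 mM NaCl, 2.5 mM CaCl2, 0.1% PEG8000, PEG20000-coated cuvettes, 10 min. Spectrozyme TH then added (30 μM final). Initial rate from A405 increase. Residual activity fitted by logistic equation with floating Hill slope, Y0, YM to give IC50.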

[2] = species: Homo sapiens; experiment: Inhibition of human plasma alpha-thrombin assessed as spectrozyme TH hydrolysis at 1 to 900 uM preincubated for 10 mins by spectrophotometric analysis relative to control; format: cell-free; method in brief: as §2
[3] = molecular target: Coagulation factor X (Homo sapiens) (UniProt P00742); experiment: Inhibition of human factor 10a at 365 uM
[4] = molecular target: Prothrombin (Homo sapiens, UniProt P00734); experiment: Binding affinity to thrombin exosite-2 (unknown origin)
[5] = species: Homo sapiens; experiment: as §1; format: cell-free; method in brief: as §2
[6] = species: Homo sapiens; experiment: Binding affinity to human plasma alpha-thrombin exosite-2 using spectrozyme TH as substrate after overnight incubation at 25 degC by spectrophotometric analysis; format: cell-free

Sequence of Coagulation factor X (Homo sapiens) (P00742 41-179 limits assumed): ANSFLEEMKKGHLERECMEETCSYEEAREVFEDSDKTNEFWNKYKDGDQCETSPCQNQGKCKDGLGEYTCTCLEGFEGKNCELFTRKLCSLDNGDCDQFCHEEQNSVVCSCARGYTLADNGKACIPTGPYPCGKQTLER
Sequence of Coagulation factor X (Homo sapiens) (P00742 235-488 limits assumed): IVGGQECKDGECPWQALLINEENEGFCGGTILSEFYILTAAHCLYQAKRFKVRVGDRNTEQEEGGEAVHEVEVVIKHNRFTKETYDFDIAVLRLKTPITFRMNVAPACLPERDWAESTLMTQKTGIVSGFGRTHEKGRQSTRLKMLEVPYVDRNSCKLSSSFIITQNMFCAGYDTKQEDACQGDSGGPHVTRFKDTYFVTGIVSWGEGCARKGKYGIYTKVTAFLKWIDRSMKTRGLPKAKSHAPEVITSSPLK

Row | Compound | IC50 ([1]; read-out: IC50) [µM] | IC50 ([1]; read-out: pIC50 (converted)) [µM] | Efficacy [2] [%] | inhibition [3] | K [4] [µM] | inhibition [5] | K [6] [µM]
1 | C=CCOC(=O)c1c(C)oc2cc(OC)c(OCc3oc4cc(OC)c(OCc5oc6cc(OC)c(OS(=O)(=O)O)cc6c5C(=O)OCC)cc4c3C(=O)OCC)cc12 | 31 | 30.9 | 53 |  |  |  | 
2 | CCOC(=O)c1c(C)oc2cc(OC)c(OCc3oc4cc(OC)c(OCc5oc6cc(OC)c(OS(=O)(=O)O)cc6c5C(=O)OC(C)(C)C)cc4c3C(=O)OCC)cc12 | 165 | 166 | 94 | inactive |  |  | 
3 | CCOC(=O)c1c(C)oc2cc(OC)c(OCc3oc4cc(OC)c(OCc5oc6cc(OS(=O)(=O)O)c(OC)cc6c5C(=O)OCC)cc4c3C(=O)OCC)cc12 | 154 | 155 | 91 |  |  |  | 
4 | CC(C)C[C@H](NC(=O)[C@H](CC(=O)O)NC(=O)[C@H](CC(=O)O)NC(=O)[C@H](CCC(=O)O)NC(=O)[C@@H]1CCCN1C(=O)[C@H](Cc1ccc(OP(=O)(O)O)cc1)NC(=O)[C@H](CC(C)C)NC(=O)[C@H](CO)NC(=O)[C@H](CC(=O)O)NC(=O)[C@H](Cc1ccc(OP(=O)(O)O)cc1)NC(=O)[C@H](CCC(=O)O)NC(=O)[C@@H](NC(=O)[C@H](CCC(=O)O)NC(=O)[C@H](C)NC(=O)[C@@H]1CCCN1C(=O)[C@H](Cc1cnc[nH]1)NC(=O)[C@H](CCC(=O)O)NC(=O)[C@@H]1CCCN1C(=O)[C@H](CCCNC(=N)N)NC(=O)[C@@H](N)C(C)C)[C@@H](C)O)C(=O)O (H-VRPEHPAETE[pY]DSL[pY]PEDDL-OH) |  |  |  |  | 0.6 |  | 
5 | CCOC(=O)c1c(C)oc2cc(OC)c(OCc3oc4cc(OC)c(OCc5oc6cc(OCC)c(OS(=O)(=O)O)cc6c5C(=O)OCC)cc4c3C(=O)OCC)cc12 | 5.8 | 5.89 | 43 | inactive |  |  | 
6 | CCOC(=O)c1c(C)oc2cc(OC)c(OCc3oc4cc(OC)c(OCc5oc6cc(OC(C)C)c(OS(=O)(=O)O)cc6c5C(=O)OCC)cc4c3C(=O)OCC)cc12 | 99 | 100 | 26 | inactive |  |  | 
7 | N=C(N)NCCC[C@H](NC(=O)[C@@H]1CCCN1C(=O)[C@H](N)Cc1ccccc1)C(=O)CCl |  |  |  |  |  | Active | 
8 | CCOC(=O)c1c(COc2cc3c(C(=O)OCC)c(COc4cc5c(C(=O)O)c(C)oc5cc4OC)oc3cc2OC)oc2cc(OC)c(O)cc12 | > 500 |  |  | inactive |  |  | 
9 | CCOC(=O)c1c(C)oc2cc(OC)c(OCc3oc4cc(OC)c(OCc5oc6cc(OC)c(OS(=O)(=O)O)cc6c5C(=O)OCCOC)cc4c3C(=O)OCC)cc12 | > 500 |  |  | inactive |  |  | 
10 | CCOC(=O)c1c(COc2cc3c(C(=O)O)c(C)oc3cc2OC)oc2cc(OC)c(OCc3oc4cc(OC)c(OS(=O)(=O)O)cc4c3C(=O)OCC)cc12 | 66 | 66.1 | 49 | inactive |  |  | 
11 | CCOC(=O)c1c(C)oc2cc(OC)c(OCc3oc4cc(OC)c(OCc5oc6cc(OC)c(OS(=O)(=O)O)cc6c5C(=O)OC)cc4c3C(=O)OCC)cc12 | 2 | 2.04 | 39 | inactive |  |  | 
12 | O=C(O)C1=C[C@H](O)[C@@H](OS(=O)(=O)O)[C@H](O[C@H]2[C@H](O)[C@@H](NS(=O)(=O)O)[C@@H](O[C@H]3[C@H](O)[C@@H](OS(=O)(=O)O)[C@H](O[C@H]4[C@H](O)[C@@H](NS(=O)(=O)O)[C@@H](O[C@H]5[C@H](O)[C@@H](OS(=O)(=O)O)[C@H](O[C@H]6[C@H](O)[C@@H](NS(=O)(=O)O)[C@@H](O[C@H]7[C@H](O)[C@@H](OS(=O)(=O)O)[C@H](O[C@H]8[C@H](O)[C@@H](NS(=O)(=O)O)[C@@H](O)O[C@@H]8COS(=O)(=O)O)O[C@H]7COS(=O)(=O)O)O[C@@H]6COS(=O)(=O)O)O[C@H]5COS(=O)(=O)O)O[C@@H]4COS(=O)(=O)O)O[C@H]3COS(=O)(=O)O)O[C@@H]2COS(=O)(=O)O)O1 |  |  |  |  |  |  | 2.7
13 | CCOC(=O)c1c(C)oc2cc(OC)c(OCc3oc4cc(OC)c(OCc5oc6cc(OC)c(OCc7oc8cc(OC)c(OS(=O)(=O)O)cc8c7C(=O)OCC)cc6c5C(=O)OCC)cc4c3C(=O)OCC)cc12 | 158 | 158 |  |  |  |  | 
14 | CCOC(=O)c1c(C)oc2cc(OC)c(OCc3oc4cc(OC)c(OCc5oc6cc(OC)c(OCc7oc8cc(OC)c(OS(=O)(=O)C(C)(C)C)cc8c7C(=O)OCC)cc6c5C(=O)OCC)cc4c3C(=O)OCC)cc12 |  |  |  | inactive |  |  | 

Reference: ChEMBL document CHEMBL2396594, “Designing allosteric regulators of thrombin. Exosite 2 features multiple subsites that can be targeted by sulfated small molecules for inducing inhibition” (J Med Chem, 2013)
